# Experimental data taken from the EternaBench riboswitch data.
# Test system: MS2 coat protein
# Assay: apparent Kd, MS2 coat protein; higher = weaker binding; RNA-MaP array; FMN 200 µM where present
# Summary of the method: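 Green signal from SNAP-549-labelled MS2 coat protein was normalised to red-channel RNA signal and to the median Fmax of control clusters. The protein was titrated from 0.7 or 1.5 nM, doubling to 3 µM, without and then with constant ligand, over designs transcribed by stalled E. coli RNA polymerase on Illumina sequencing-chip clusters, in 100 mM Tris-HCl pH 7.5, 80 mM KCl, 4 mM MgCl2, BSA, DTT, yeast tRNA and Tween-20. The apparent Kd is the median of filtered per-cluster binding-curve fits.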
# [1] = designed as: ON switch for flavin mononucleotide, no ligand
# [2] = ligand present: flavin mononucleotide, designed as: ON switch for flavin mononucleotide
# [3] = designed as: OFF switch for flavin mononucleotide, no ligand
# [4] = ligand present: flavin mononucleotide, designed as: OFF switch for flavin mononucleotide
Sequence,apparent Kd [1] [nM],apparent Kd [2] [nM],apparent Kd [3] [nM],apparent Kd [4] [nM]
GCCAUCGCAUGAGGAUAUGGUCAGCUUUGCUGACCAGAAGGCAUGUCAAUAGACAUGAGGAUCACCCAUGUAGUUAAGAUGGCA,797,54,,
GCCAUCGUAUGAGGAUAUGGCACCGAAACGGUGCCAGAAGGCAUGUCAAUAGACAUGAGGAUCACCCAUGUGUUAUCGAUGGCC,84.9,11.7,,
GCCAUUGCAUGAGGAUAUGCUCCCGUUUCGGGAGCAGAAGGCAUGUCAUAAGACAUGAGGAUCACCCAUGUAUUUAAGAUGGCA,273,11.5,,
GCCGAACAUGAGGAUCACCCAUGUCUGGGUAAUUAAGGAUAUGGGAAGGCUUUGCCGUGGCCAGAAGGUGGUUAUC,171,108,,
GCCGAGUGAGGAUAUAGCCAGGUUCGAUAAGGUCGAAUCGGCUAGAAGGCACAUGAGGAUCACCCAUGUGGGUA,,,225,449
GCCGCACAUGAGGAUCACCCAUGUAAUUACAUGGGAGGAUAUCAGUGCUCGAAAGAGCACUGAGAAGGCCUGAGGC,81.3,1070,,
GCCGGGUAGGCAGGAUAUCCUCGCGCAAACACAUGAGGAUCACCCAUGUACACAAAACGUGAUAUGGAGAAGGGCCGACCCACG,24.2,5.66,,
GCCGGGUGGGUAGGAUAUGGCUAUGUCUCAUUGCUAGAAGGACCAACUGCUACAUGAGGAUCACCCAUGUCGUAGUGCACCCGG,138,28.9,,
GCCGGUUCAGUUAGGAUAUUCGACACACCUCUCUAGAAGAAGGAACAUGAGGAUCACCCAUGUGAUUCCUACCG,,,46.7,56.6
GCCGUAAGUGUGAGGAUAUACCUAUGGAUACAUAGGUAGAAGGCACAUGAGGAUCACCCAUGUUCUUAAUCGGC,,,130,296
GCCGUCAACGUAGGAUAUCUUCAGCCACAGCACAUUGCUGUACAUGAGGAUCACCCAUGUCCUGGAGAGAAGGACGGACGGCAG,108,19.6,,
GCCUAGCCCAAGCCCACGGCAUCACAGGAUAUGCCGAUAACAUGAGGAUCACCCAUGUCAACUCCGCAGAAGGGUGAUAUCGUG,75.9,10,,
GCCUCAUAGUAGAAGGGACUUCGGCUGUUAAGCAUCAUCUCCAUAUCACAUGAGGAUCACCCAUGUCAGGAUAUACUAAGAGGC,,,6.95,14.4
GCCUGCUGGCGAGGAUAUUCUGUGAGGUUCCGGCUCGUGUCUGUUACAUGAGGAUCACCCAUGUGGGAGAAGGUGUCUGUGGCC,,,6.15,6.13
GCGAAGAACGAGAAGGCCACUACAUGAGGAUCACCCAUGUCGUGGAGUAUUGGAGGAUAUCGAUCGGCGUCUCAUGAGGACAUA,,,5.73,5.61
GCGAAUAAGUGAGGAUAUACAUAAUUUAUAACUGUAGAAGGCACAAACCUCAAGACAUGAGGAUCACCCAUGUGAAAUAUCGCU,,,31,81.8
GCGAGCAUACAGAAGGGAUCGUCGUCGCGGCUGUCAGGAUAUGUAGCUUGGCCUAAACAUGAGGAUCACCCAUGUAUAAUGCUA,111,18.6,,
GCGAUAAACGAGGAUAUCGUAUCGGAAACGAUACGAGAAGGUGUAACAUGAGGAUCACCCAUGUUCCUCAACGC,,,38.4,38.4
GCGAUGAUCGAGAAGGCCACUACAUGAGGAUCACCCAUGUCGUGGUGUAUUGGAGGAUAUCGAUCGGCGUCUUAUGAGGACAUG,,,5.02,8.26
GCGAUUUUGUAAGGAUAUACACGAGUUUCAAGUGUAGAAGGUACUUACAUGAGGAUCACCCAUGUAUACAUGGAUAAUAGUCGC,548,84.2,,
GCGCAAACAUGAGGAUAUGUAUUAAAUAAUAAUACAGAAGGCAUGUCAAAUGACAUGAGGAUCACCCAUGUUGGCAAAAUGCGC,80.6,15.9,,
GCGCAAGCAUGAGGAUAUGUAUUAAAUAAUAAUACAGAAGGCAUGUCAAAUGACAUGAGGAUCACCCAUGUUGGCAAAAUGCGC,45.8,10.5,,
GCGCACUAAGUGAGGAUAUCGAUUUUUUUUAGGAUCGAGAAGGCACAUGAGGAUCACCCAUGUUUGACGUGCGC,,,15.5,15.2
GCGCAUUUUAGAUUUAUAUAAUUUUCAGAAGGUGAAUAGUCGACAUGAGGAUCACCCAUGUAUUUCAAGGAUAUGAUUUAGCGC,68.6,13,,
GCGCGCUAAGGAUAUACAUGAGGAUCACCCAUGUUGCUCUGAUGAGCGGGUGUAAGCUGUAGAAGGUAGAGCAA,,,61.9,123
GCGCUAAAACAGAAGGCCAAAUACAUGAGGAUCACCCAUGUCGAAUCAUGGAGGAUAUGUUAUUAAUUACUCGCAGAUGAGCGC,104,11.8,,
GCGCUGCAGCGGUGCACGAGACAUGAGGAUCACCCAUGUGACAGAAGGGACUUGUUAAAGGUAGGUCAGGAUAUGUCUUAAAAG,190,59.8,,

Sequence,apparent Kd [1] [nM],apparent Kd [2] [nM],apparent Kd [3] [nM],apparent Kd [4] [nM]
GCGGUCAACGUAGGAUAUCUUCAGCCGCAGCGCAUUGCUGUACAUGAGGAUCACCCAUGUCCUGGAGAGAAGGACGGACUGCAA,145,23.2,,
GCGUAAGAAUUAAUUGUGACUGACAGAAGGCAAUAGUAUGUGUCCGACAUGAGGAUCACCCAUGUUGAGGAUAUGUCUUGACGC,,,4.64,5
GCGUAAUAGGUGUAGCUAGUCAUUCAAGAAGGGUGGAGAACAUGAGGAUCACCCAUGUGGUUUAUACAGGAUAUUGAUAUACGC,258,51.2,,
GCGUACAUAUCAGGAUAUCAUAUAAUUGUUUAACUCAGUGUAUACAUGAGGAUCACCCAUGUUCUUGAGAAGGGAUAUGUACGC,,,9.08,9.76
GCGUACAUAUCAGGAUAUCAUAUAAUUGUUUAUCUCAGUGUAUACAUGAGGAUCACCCAUGUUCUUGAGAAGGGAUAUGUACGC,,,8.24,8.68
GCGUACAUCGGAGGAUAUCAUGUAAAUACAUGAGGAUCACCCAUGUCGAUGGAGACAUCGGAGAUUGAGAAGGCCGAUGUACCG,157,8.42,,
GCGUAUUAGGUGUAGCUAGACAUUCAAGAAGGGUGAAGAACAUGAGGAUCACCCAUGUAGUUGGUACAGGAUAUUGAUUUACGC,897,176,,
GCGUAUUAGGUGUAGCUAGACAUUCAAGAAGGGUGAAGAACAUGAGGAUCACCCAUGUAGUUGUUACAGGAUAUUGAUUUACGC,785,260,,
GCGUGGUUCUAGAAGGUGCUAGCGAUAAGCUAGCAAGGAUAUAGACAUGAGGAUCACCCAUGUCUUAGUGAAAUCGACACACGC,,,5.35,5.34
GCGUUAUUGUAGAAGGUACAUGAAUAUAUUUAAUACCUCAAGUAACAUGAGGAUCACCCAUGUAGUAAGGAUAUACAUAUACGC,69.4,52.4,,
GCGUUCUUGUAGAAGGUACAUACAAUAUCUUAUAAACACAUGACACAUGAGGAUCACCCAUGUUGUAAGGAUAUACAUGAACGC,6.29,7.73,,
GCGUUCUUGUAGAAGGUACAUACGACAUCUUAUAAACGCAUGACACAUGAGGAUCACCCAUGUUGUAAGGAUAUACAUGAACGC,8.88,8.05,,
GCGUUCUUGUAGAAGGUACAUACGACAUCUUAUAAACGCUUGACACAUGAGGAUCACCCAUGUUGUAAGGAUAUACAUGAACGC,6.82,7.03,,
GCGUUCUUGUAGAAGGUACCUUCAACAUAUUAUAAACGCUAGACACAUGAGGAUCACCCAUGUUGUAAGGAUAUACAUGAACGC,16.7,13.5,,
GCGUUGAACGAGAAGGCCAAUACAUGAGGAUCACCCAUGUUAAGAUGUUUUGGAGGAUAUCGUACGUCGUCUCAUGAGCAACGC,,,6.21,7.03
GCGUUUUAUGCAGGAUAUUGUAAUUUAUUACUACAAGAAGGGCAAUACAUGAGGAUCACCCAUGUCAGCAUGGUUUUUAAGUUC,,,20.4,25.9
GCUAAGCGAAUCAAGAUGGAUAGAACAUGAGGAUCACCCAUGUAGGAUAUGCUACACAAAGUGUAGCAGAAGGACAAGCUUAGC,,,19.9,33.5
GCUACAUAUAUUAAGUAUGAUUAACUAGAAGGUAGAUACAUGAGGAUCACCCAUGUUAAGAGUUCUAAGGAUAUAGUUUGUAGC,113,56.6,,
GCUAGGAUGUGAGGAUAUGCUGAGGAUACUUCAGCAGAAGGCACAUGAGGAUCACCCAUGUACACUUAUCAUAAAUACCCUAGC,,,12.7,16.2
GCUAGUAUUGCAGGAUAUUGAGAAUAAUUAUGGCAAGAAGGGCAUAACAUGAGGAUCACCCAUGUAUUCCUUAGUGAUACUAGC,,,9.07,8.33
GCUAGUAUUGCAGGAUAUUGUGAAUAAUUAUUUCAAGAAGGGCAUAACAUGAGGAUCACCCAUGUCUUCCUUUUGAAUACUAGC,,,6.95,6.51
GCUAGUAUUGCAGGAUAUUGUGAAUAAUUAUUUCAAGAAGGGCAUUACAUGAGGAUCACCCAUGUCAUCCUUUUGAAUACUAGC,,,5.67,7.63
GCUAUCGAUGUAGGAUAUGCUAGGGAAACCCUGGCAGAAGGACAUGAGGAUCACCCAUGUCAAUGGAUGAAGAGAAGAGAUGGC,,,27.8,122
GCUAUCGUUGUAGGAUAUGCUUGCCAAAGGCGAGCAGAAGGACAUGAGGAUCACCCAUGUCAGUGGUUGAAGAGAAGAGAUGGC,,,27,61.5
GCUCGAUGCGCUGAGCACAUGAGGAUCACCCAUGUAAAUGGUCAGGAUAUUUACGUGCUUUAUGUAGAGAAGGGACUAUCGAGC,630,59.4,,
GCUCGAUGUGCUGAAAACAUGAGGAUCACCCAUGUAAAUGGUCAGGAUAUUUACGUGCUUUAUGUAGAGAAGGGACCAUCGAGC,200,30.9,,
GCUCGGCCAAAAUAAAACGACGCGAAGGAUAUACACCUGGGUACUCCUACAUGAGGAUCACCCAUGUAGAAGGUCGCGGGCUUG,,,45,46.4
